Screens as filed in PubChem BioAssay.
SF-1 act = activates the human nuclear receptor SF-1. CHO-K1 Gal4-SF-1 LBD luciferase reporter; % increase over DMSO SF-1-specific signal. actives 1.9% (n = 65,000). activation, % at 10 µM. AID 522;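 active = activation above the mean activation of all tested compounds plus 3 SD, cut at about 50% in these data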
Target sequence (Q13285 whole entry, looked up, the tested form may be a part): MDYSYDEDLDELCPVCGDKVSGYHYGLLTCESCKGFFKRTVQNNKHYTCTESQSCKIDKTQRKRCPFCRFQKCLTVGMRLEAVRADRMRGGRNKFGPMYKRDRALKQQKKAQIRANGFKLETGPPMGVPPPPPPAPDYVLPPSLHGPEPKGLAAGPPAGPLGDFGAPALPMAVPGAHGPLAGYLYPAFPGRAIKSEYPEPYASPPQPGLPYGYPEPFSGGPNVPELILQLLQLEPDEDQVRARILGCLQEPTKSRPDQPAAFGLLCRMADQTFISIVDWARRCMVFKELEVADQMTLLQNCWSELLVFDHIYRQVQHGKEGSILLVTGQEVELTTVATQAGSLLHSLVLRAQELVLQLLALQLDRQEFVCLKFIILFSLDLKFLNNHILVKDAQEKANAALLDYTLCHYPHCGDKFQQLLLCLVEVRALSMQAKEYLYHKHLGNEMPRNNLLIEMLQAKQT
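Compound – one dose, 10 µM compound, 1% DMSO · Test system – transient Gal4-SF-1 LBD reporter, CHO-K1 · Input – 4,000 cells in each well · Read-out basis – percent activation relative to DMSO median and mock-transfected background · Replicates – single measurement per compound · Technique – steady-glow luciferase luminescence, read after 15 min reagent incubation · Timing – 20 h compound treatment, 37 °C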
MT1-MMP txn act = MT1-MMP promoter transcription activation. HT1080 MT1-MMP promoter luciferase reporter, luminescence, overnight; active compounds read high. activation factor at 10 µM. actives 0.16% (n = 86,000);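 active = activation factor of at least 2 for MT1-MMP transcription at 10 µM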
RORa activator = RORA (human) activation; AID 560; actives 1.5% (n = 65,000); activation, % at 10 µM; CHO-K1 Gal4-RORA LBD luciferase reporter, luminescence; percent increase over mock-subtracted basal signal; P35398;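 active = activation above the mean of all tested compounds plus 3 SD, cut at about 49% in these data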;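 note: 0% = DMSO-treated RORA cells and 100% = added signal equal to DMSO minus mock-transfected cells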
E coli RNAP = blocks E. coli RNA polymerase transcription; fluorescence transcription assay; inhibition, %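 (tested at 10 µM)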; actives 0.2% (n = 62,000); AID 559; in the data active = inhibition above about 20%;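 note: 0% = enzyme without compound and 100% = no enzyme blank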
TNAP act mid DEA = human TNAP activation, intermediate phosphate acceptor | purified TNAP, CDP-star luminescence, 100 mM DEA, 30 min; active compounds read high; scale: 0 levamisole-inhibited, 1 vehicle-only enzyme | activation factor at 20 µM | 64,000 tested, under 10 active | AID 813;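 active = activation factor of at least 2 at 20 µM, relative to controls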
Starred values were filed as active, the others as inactive; . = no result shown. Hits are enriched below; roughly 2.1% of the tested compounds scored in any of these assays.

SMILES	SF-1 act	MT1-MMP txn act	RORa activator	E coli RNAP	TNAP act mid DEA
Fc1cccc(Nc2ncnc3c2cnn3-c2ccccc2)c1	57*	1.3	102*	4	0.8
COc1cc(NC2c3ccccc3C(=O)N2c2ccc(C)cn2)cc(OC)c1OC (stereo unspecified)	43	1.3	20	-4	0.9
O=c1nc2n(c3sc4c(c13)CCC4)Cc1ccccc1-2	32	1.6	28	4	0.9
CCCCN1CCc2c([nH]c3ccc(C)cc23)C1=O	51*	0.9	51*	3	0.9
O=C(CN(Cc1ccc2c(c1)OCO2)C(=O)CNS(=O)(=O)c1ccccc1)NCc1ccco1	2	1	6	2	0.8
c1csc(-c2nnsc2-c2nc3ccccc3[nH]2)c1	21	1.3	10	0	1
Cn1nnc(NC(=O)c2ccc3ccccc3c2)n1	.	1.2	.	.	.
Cc1occc1C(=O)Nc1cc(C(C)(C)C)on1	19	0.9	64*	0	0.8
COc1ccc(N2CCCn3c2nc2c3c(=O)n(Cc3ccccc3F)c(=O)n2C)c(OC)c1	-16	1.1	5	3	0.9
CC(=O)N1CCc2c(sc(NC(=O)c3ccc(S(=O)(=O)N(C)C)cc3)c2C#N)C1	-16	1	-1	10	0.8
CC(=O)c1cnc2c(-c3ccc(Cl)cc3)cnn2c1C	.	2.1*	.	.	.
CCCCNc1ncnc2c1cnn2-c1ccc(Cl)cc1	90*	1.6	109*	5	0.9
O=C(CCCNS(=O)(=O)c1cccc2nsnc12)NCc1ccccc1	6	1.3	6	-1	1
O=C(CN1CCOCC1)Nc1ccc(-c2nc3ccccc3[nH]2)cc1	52*	.	38	3	0.9
CCOc1ccc(-c2nc(C#N)c(NCC3CCCO3)o2)cc1 (stereo unspecified)	.	1.1	.	.	.
O=C(OCC(=O)N1CCN(C(=O)c2ccco2)CC1)c1ccccc1OCc1ccc(Cl)cc1	2	1.2	-3	7	0.9
CCCn1c(NC(=O)c2ccc(C)cc2)nc2ccccc21	32	1.6	19	2	0.9
C=CCNc1oc(-c2ccc(OCC)cc2)nc1C#N	21	1.2	-13	3	0.9
CCCCn1c(SCC(=O)Nc2nnc(CC)s2)nc2c1c(=O)n(C)c(=O)n2C	2	1	11	6	1
CCOC(=O)N1CCN(C(=S)NCCOC)CC1	.	1.1	.	.	.
Cc1ccc2c(c1)N(CCC(=O)NCCCOC(C)C)C(=O)C(C)O2 (stereo unspecified)	1	1	-10	-1	0.9
Cn1cc(-c2nnc(-c3ccccc3)o2)c2ccccc21	.	2.3*	.	.	.
CCOc1ccc2nc(N3CCOCC3)nc(C)c2c1	47	1	51*	4	1
CCc1c2c(nc3cccc(C(C)C)c13)-c1cccc(=O)n1C2	.	1.2	.	.	.
O=C(CSc1nnnn1-c1ccc2c(c1)OCCO2)c1cccc2c1OCCO2	-6	1.5	0	0	0.9
SMILES	SF-1 act	MT1-MMP txn act	RORa activator	E coli RNAP	TNAP act mid DEA
COc1ccc(OC)c(NC(=O)COc2ccc(S(=O)(=O)NC(C)C)cc2)c1	-21	1	-14	21*	0.9
COc1ccccc1C(=O)Nc1ccc2c(c1)OCCO2	76*	1.6	33	5	0.9
CCOP(=O)(O)c1ccccc1OCCCCCOc1ccccc1P(=O)(O)OCC	.	1	.	.	.
CCC(=O)Nc1ccc2nc(C3CC3)n(Cc3ccccc3)c(=O)c2c1	63*	1.5	24	3	0.9
Nc1ccc(C(=O)OCc2nc3c(ccc4ccccc43)[nH]2)cc1	.	2.5*	.	.	.
COc1ccc(C(=O)c2ccc(OC)c(N)c2)cc1N	42	0.8	66*	4	0.9
Cc1cccc(NCc2nc3ccccc3n2Cc2ccccc2)c1	.	1.4	.	.	.
COc1cccc(-c2nnc3sc(-c4cccs4)nn23)c1	70*	1.8	30	10	0.8
CCOc1ccc(-n2nc(C(=O)N3CCOCC3)c3ccccc3c2=O)cc1	9	1	-22	5	1
O=C(c1cc2c(s1)-c1ccccc1OC2)N1CCCC1	48	1.6	84*	-35	1
CC(=Nc1cccc(O)c1)c1sc2ccccc2c1O	94*	1.8	17	13	0.8
COC(=O)c1ccc(C(NC(=O)OCc2ccccc2)/C(F)=C/[C@@H](C)C(=O)NCc2nc3ccccc3s2)cc1 (stereo partly specified)	.	1.1	.	.	.
